# In paper PMC4065302 (Diabetes Therapy, 2014):
# Experiments:
# [1] = acidic pH; no reference given; cited from earlier work
# [2] = Serum IAsp and IDeg pharmacokinetics; assay type: in vivo, human
# In short: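 Subcutaneous abdominal dosing in T1DM subjects: insulin degludec 0.42 U/kg daily Days 1–5, insulin degludec/insulin aspart 0.6 U/kg on Day 6. Aspart was sampled predose to 12 h on Day 6. Degludec was sampled predose on Days 1–5, then to 48 h, plus 72, 96 and 120 h. Serum levels were measured by validated analyte-specific ELISAs; full analysis set n = 22.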
# [3] = test system: subjects with type 1 diabetes mellitus; assay: Safety and tolerability monitoring; assay type: in vivo, human; details: 22 subjects
# In short: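 Adults 18–65 y with T1DM on insulin ≥12 months. Regimen: insulin degludec 0.42 U/kg s.c. once daily (~8 p.m.) Days 1–5, then single insulin degludec/insulin aspart 0.6 U/kg s.c. on Day 6, with bolus insulin aspart as needed. Monitored: treatment-emergent AEs, confirmed hypoglycemia (severe per ADA, or plasma glucose <3.1 mmol/L or blood glucose <2.8 mmol/L), physical exam, vital signs, ECG, labs. Summarized descriptively.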
# [4] = cited from earlier work
# [5] = while IDeg steady state was being attained (Days 1-5)
substance,measurement,setting,value
Insulin glargine,pH at which soluble,[1],4
insulin aspart [IAsp],"AUCIAsp,0–12h (total serum exposure of IAsp in IDegAsp)","[2]; mean, n = 22, serum, ELISA, IDegAsp 0.6 U/kg s.c. (0.18 U/kg IAsp), Day 6","1,087 pmol h/L"
same,"t max,IAsp","[2]; median, n = 22, serum, ELISA, IDegAsp 0.6 U/kg s.c., Day 6",1.33 h
insulin degludec [IDeg],time to clinical steady state,[2]; once-daily IDeg 0.42 U/kg s.c.,2 to 3 days
same,injection site reactions,"[3]; during the trial, s.c. administration",No injection site reactions
same,"treatment-emergent changes in clinical laboratory parameters, vital signs, physical examination or ECG",[3]; following subcutaneous administration,no significant treatment-emergent changes
same,confirmed hypoglycemic episodes,[3]; [5],22 episodes
same,subjects with confirmed hypoglycemic episodes,[3]; [5],13 subjects
same,duration of action,[4],exceeding 42 h
same,half-life,[4]; no reference given,> 24 h
